Experimental data taken from ChEMBL document CHEMBL2390866, “Novel pyrimidoazepine analogs as serotonin 5-HT(2A) and 5-HT(2C) receptor ligands for the treatment of obesity” (Eur J Med Chem, 2013).

Key:
[1] = Oral bioavailability in Sprague-Dawley rat at 10 mg/kg; format: ADME, organism-based; settings: in vivo
Summary of the method: (§1)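 Rats fasted 12 h, then dosed orally by gavage or by bolus tail-vein injection at 2 ml/kg. Compound given as a 5 mg/ml solution in N-methyl-2-pyrrolidone/Tween 80/water (1:2:7). Samples taken at various times (n = 5) and stored at −70 °C. Plasma deproteinized with acetonitrile containing carbamazepine internal standard, then quantified by LC-MS/MS.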

[2] = Drug uptake in Sprague-Dawley rat brain at 10 mg/kg, iv measured at 2 hrs; format: ADME, organism-based; design: dose 10 mg/kg, route intravenous; settings: read-out: Drug uptake; summary of the method: as §1
[3] = Drug uptake in Sprague-Dawley rat brain at 10 mg/kg, po measured at 2 hrs; format: ADME, organism-based; design: dose 10 mg/kg, route oral; settings: read-out: Drug uptake; summary of the method: as §1
[4] = Plasma concentration in Sprague-Dawley rat at 10 mg/kg, po measured at 2 hrs; format: ADME, organism-based; design: dose 10 mg/kg, route oral; summary of the method: as §1
[5] = Plasma concentration in Sprague-Dawley rat at 10 mg/kg, po measured at 8 hrs; format: ADME, organism-based; design: dose 10 mg/kg, route oral; summary of the method: as §1
[6] = Plasma concentration in Sprague-Dawley rat at 10 mg/kg, iv measured at 2 hrs; format: ADME, organism-based; design: dose 10 mg/kg, route intravenous; summary of the method: as §1
[7] = Plasma concentration in Sprague-Dawley rat at 10 mg/kg, iv measured at 8 hrs; format: ADME, organism-based; design: dose 10 mg/kg, route intravenous; summary of the method: as §1
[8] = Drug excretion in Sprague-Dawley rat at 10 mg/kg, po; format: ADME, organism-based; design: dose 10 mg/kg, route oral; settings: in vivo, read-out: Ae; summary of the method: as §1
[9] = Drug excretion in Sprague-Dawley rat at 10 mg/kg, iv; format: ADME, organism-based; design: dose 10 mg/kg, route intravenous; settings: in vivo, read-out: Ae; summary of the method: as §1
[10] = Apparent volume of distribution at steady state in Sprague-Dawley rat at 10 mg/kg, iv; format: ADME, organism-based; design: dose 10 mg/kg, route intravenous; settings: in vivo, read-out: Vdss(app); summary of the method: as §1
[11] = Cmax in Sprague-Dawley rat at 10 mg/kg, po; format: ADME, organism-based; design: dose 10 mg/kg, route oral; settings: in vivo; summary of the method: as §1
[12] = Terminal half life in Sprague-Dawley rat at 10 mg/kg, iv; format: ADME, organism-based; design: dose 10 mg/kg, route intravenous; settings: in vivo, read-out: beta t1/2; summary of the method: as §1
[13] = AUClast in Sprague-Dawley rat at 10 mg/kg, iv; format: ADME, organism-based; design: time 0 - last, dose 10 mg/kg, route intravenous; settings: plasma
Mus musculus [14] = experiment: Antiobesity activity in B6.V/J ob/ob mouse assessed as change in gonadal adipose tissue weight at 50 mg/kg, po bid measured after 14 days (reference value: 3.599 +/- 0.155 g); format: functional
Mus musculus [15] = experiment: Antiobesity activity in B6.V/J ob/ob mouse assessed as change in lung weight at 25 mg/kg, po bid measured after 14 days (reference value: 0.143 +/- 0.013 g); format: functional
Mus musculus [16] = experiment: Antiobesity activity in B6.V/J ob/ob mouse assessed as change in kidney weight at 25 mg/kg, po bid measured after 14 days (reference value: 0.339 +/- 0.009 g); format: functional
Mus musculus [17] = experiment: Antiobesity activity in B6.V/J ob/ob mouse assessed as change in heart weight at 25 mg/kg, po bid measured after 14 days (reference value: 0.150 +/- 0.003 g); format: functional
Mus musculus [18] = experiment: Antiobesity activity in B6.V/J ob/ob mouse assessed as change in heart weight at 5 mg/kg, po bid measured after 14 days (reference value: 0.150 +/- 0.003 g); format: functional
Mus musculus [19] = experiment: Antiobesity activity in B6.V/J ob/ob mouse assessed as change in liver weight at 50 mg/kg, po bid measured after 14 days (reference value: 3.396 +/- 0.162 g); format: functional
Mus musculus [20] = experiment: Antiobesity activity in B6.V/J ob/ob mouse assessed as change in brain weight at 50 mg/kg, po bid measured after 14 days (reference value: 0.340 +/- 0.017 g); format: functional
Mus musculus [21] = experiment: Antiobesity activity in B6.V/J ob/ob mouse assessed as change in brain weight at 5 mg/kg, po bid measured after 14 days (reference value: 0.340 +/- 0.017 g); format: functional
Mus musculus [22] = experiment: Antiobesity activity in B6.V/J ob/ob mouse assessed as change in brain weight at 25 mg/kg, po bid measured after 14 days (reference value: 0.340 +/- 0.017 g); format: functional
Mus musculus [23] = experiment: Antiobesity activity in B6.V/J ob/ob mouse assessed as inhibition of food intake at 25 mg/kg, po bid measured after 14 days relative to vehicle-treated control; format: functional; settings: 336 h
Mus musculus [24] = experiment: Antiobesity activity in B6.V/J ob/ob mouse assessed as inhibition of body weight gain at 25 mg/kg, po bid measured after 14 days relative to vehicle-treated control; format: functional; settings: 336 h
Mus musculus [25] = experiment: Antiobesity activity in C57BL/6 mouse assessed as inhibition of body weight gain at 50 mg/kg, po qd measured after 14 days relative to vehicle-treated control; format: functional; settings: C57BL/6, 336 h
Mus musculus [26] = experiment: Antiobesity activity in B6.V/J ob/ob mouse assessed as inhibition of body weight gain at 12.5 mg/kg, ip measured after 12 hrs relative to vehicle-treated control; format: functional; settings: route intraperitoneal
Mus musculus [27] = experiment: Antiobesity activity in B6.V/J ob/ob mouse assessed as inhibition of food intake at 50 mg/kg, ip measured up to 6 hrs relative to vehicle-treated control; format: functional; settings: route intraperitoneal
Summary of the method: (§2)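 Male mice were acclimated 1 week at 23 ± 3 °C and 50 ± 20% humidity, then fasted 24 h. They were dosed once intraperitoneally with vehicle or compound: 50 mg/kg in C57BL/6, or 12.5, 25 or 50 mg/kg in B6.V-Lep^ob/J. Food intake was measured at 2, 6 and 12 h versus vehicle control.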

Mus musculus [28] = experiment: Antiobesity activity in B6.V/J ob/ob mouse assessed as inhibition of food intake at 25 mg/kg, ip measured up to 12 hrs relative to vehicle-treated control; format: functional; settings: route intraperitoneal; summary of the method: as §2
Mus musculus [29] = experiment: Antiobesity activity in C57BL/6 mouse assessed as inhibition of body weight gain at 50 mg/kg, ip measured after 2 to 12 hrs relative to vehicle-treated control; format: functional; settings: C57BL/6, ip, route intraperitoneal
Mus musculus [30] = experiment: Antiobesity activity in C57BL/6 mouse assessed as inhibition of food intake at 50 mg/kg, ip measured after 2 to 12 hrs relative to vehicle-treated control; format: functional; settings: C57BL/6, ip, route intraperitoneal; summary of the method: as §2
D(2) dopamine receptor = D(2) dopamine receptor (Homo sapiens, UniProt P14416); experiment: Displacement of [3H]-methylspiperone from dopamine D2L receptor (unknown origin) after 60 mins
Summary of the method: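 Receptor membranes incubated at 27 °C, 60 min for D2L and 30 min for D3, with [3H]methylspiperone (0.2 nM for D2L, 0.25 nM for D3) and test compound at a range of concentrations. Buffer was 50 mM Tris-HCl pH 7.4, 10 mM MgCl2, 1 mM EDTA, 120 mM NaCl. Nonspecific binding defined with haloperidol (D2) or GR103691 (D3). IC50 obtained by nonlinear regression.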

Homo sapiens [31] = species: Homo sapiens; experiment: Selectivity ratio of IC50 for human recombinant 5HT-2B receptor to IC50 for human recombinant 5HT-2C receptor
Homo sapiens [32] = species: Homo sapiens; experiment: Selectivity ratio of IC50 for human recombinant 5HT-2B receptor to IC50 for human recombinant 5HT-2A receptor
[33] = target: 5-hydroxytryptamine receptor 2A (Homo sapiens, UniProt P28223); experiment: Displacement of [3H]-ketanserin from human recombinant 5HT-2A receptor expressed in CHOK1 cell membranes after 60 mins; design: species or system CHO-K1
Summary of the method: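 Buffer was 50 mM Tris-HCl pH 7.4 with 5 mM CaCl2 and 0.1% ascorbic acid. Test compound added at a range of concentrations.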

Chain of 5-hydroxytryptamine receptor 2A (P28223 whole entry): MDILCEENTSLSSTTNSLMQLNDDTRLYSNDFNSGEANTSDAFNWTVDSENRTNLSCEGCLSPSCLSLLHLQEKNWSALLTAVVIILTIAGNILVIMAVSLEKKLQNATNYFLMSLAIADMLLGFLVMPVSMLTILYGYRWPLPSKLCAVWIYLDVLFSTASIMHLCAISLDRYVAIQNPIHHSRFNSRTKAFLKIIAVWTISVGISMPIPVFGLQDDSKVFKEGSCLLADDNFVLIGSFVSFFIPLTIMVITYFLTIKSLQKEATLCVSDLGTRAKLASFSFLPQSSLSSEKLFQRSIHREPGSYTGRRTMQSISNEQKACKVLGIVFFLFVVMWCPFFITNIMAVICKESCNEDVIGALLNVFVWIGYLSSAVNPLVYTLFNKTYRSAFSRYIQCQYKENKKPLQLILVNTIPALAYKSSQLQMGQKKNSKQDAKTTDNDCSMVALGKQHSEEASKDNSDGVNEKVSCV
Chain of D(2) dopamine receptor (P14416 whole entry): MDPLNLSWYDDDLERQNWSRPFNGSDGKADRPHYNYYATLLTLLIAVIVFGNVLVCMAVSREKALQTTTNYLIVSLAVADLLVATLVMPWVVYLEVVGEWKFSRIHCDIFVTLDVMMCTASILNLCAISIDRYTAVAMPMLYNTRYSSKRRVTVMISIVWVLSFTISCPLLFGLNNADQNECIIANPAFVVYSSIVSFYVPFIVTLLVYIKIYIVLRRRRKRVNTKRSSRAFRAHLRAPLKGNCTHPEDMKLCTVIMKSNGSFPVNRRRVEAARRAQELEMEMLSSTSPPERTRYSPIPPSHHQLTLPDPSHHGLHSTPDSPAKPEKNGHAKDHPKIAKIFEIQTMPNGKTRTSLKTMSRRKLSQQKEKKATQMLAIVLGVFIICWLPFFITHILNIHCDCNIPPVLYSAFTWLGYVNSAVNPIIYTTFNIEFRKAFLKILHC

Compound `Cl.Clc1cccc(Nc2nc(Cc3ccccc3)nc3c2CCNCC3)c1` has a bioavailability [1] of 55.1%, a concentration at 2 h [2] of 1480 ng/mL and a concentration at 2 h [3] of 29.2 ng/mL. The concentration at 2 h [4] was 50 ng/mL, the concentration at 8 h [5] was 30 ng/mL and the concentration at 2 h [6] was 190 ng/mL. For the same compound, the concentration at 8 h [7] was 60 ng/mL, the dose excreted [8] was 0.03% and the dose excreted [9] was 0.03%. The Vd [10] was 17 L/kg, the Cmax [11] was 70 ng/mL and the half-life [12] was 2.25 h. For the same compound, the AUC(0-t) [13] was 1730 ng·h/mL, the Activity (Mus musculus [14]) was 3.475 g and the Activity (Mus musculus [15]) was 0.154 g. The Activity (Mus musculus [16]) was 0.329 g, the Activity (Mus musculus [17]) was 0.143 g and the Activity (Mus musculus [18]) was 0.163 g. It also gave an Activity (Mus musculus [19]) of 3.87 g, an Activity (Mus musculus [20]) of 0.36 g and an Activity (Mus musculus [21]) of 0.344 g. For the same compound, the Activity (Mus musculus [22]) was 0.369 g, the inhibition in vivo at 25 mg/kg (Mus musculus [23]) was 15.2% and the inhibition in vivo at 25 mg/kg (Mus musculus [24]) was 32.7%. For the same compound, the inhibition in vivo at 50 mg/kg (Mus musculus [25]) was 18.8%, the inhibition in vivo at 12.5 mg/kg (Mus musculus [26]) was 24.9% and the inhibition in vivo at 50 mg/kg (Mus musculus [27]) was 98.6%. For the same compound, the inhibition in vivo at 25 mg/kg (Mus musculus [28]) was 77.8%, the inhibition in vivo at 50 mg/kg (Mus musculus [29]) was 84.8% and the inhibition in vivo at 50 mg/kg (Mus musculus [30]) was 76.6%. It also gave an IC50 (D(2) dopamine receptor) of 85.8 nM, a Ratio IC50 (Homo sapiens [31]) of 8.1 and a Ratio IC50 (Homo sapiens [32]) of 4.2. It also gave an IC50 [33] of 3 nM.
